Data taken from ChEMBL document CHEMBL1123453, “Quinazoline antifolates inhibiting thymidylate synthase: benzoyl ring modifications” (J Med Chem, 1986).

Assays:
L1210 = test: The compound was evaluated for the inhibition of growth of L1210 cells in culture; assay type: functional, cell-based; conditions: Mus musculus
Method in brief: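 L1210 cells grown in culture; growth inhibition reported as the ID50 in μM.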

Thymidylate synthase [1] = target: T1, Thymidylate synthase (Mus musculus, UniProt P07607); test: In vitro inhibition of L1210 thymidylate synthase
Method in brief: (§1)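 Thymidylate synthase purified from L1210 cells; IC50 determined, with CB3717 assayed as the reference control alongside each compound.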

Dihydrofolate reductase = target: T2, Dihydrofolate reductase (Mus musculus, UniProt P00375); test: The compound was evaluated in vitro for inhibition of purified L1210 dihydrofolate reductase
T2 sequence (P00375 whole entry): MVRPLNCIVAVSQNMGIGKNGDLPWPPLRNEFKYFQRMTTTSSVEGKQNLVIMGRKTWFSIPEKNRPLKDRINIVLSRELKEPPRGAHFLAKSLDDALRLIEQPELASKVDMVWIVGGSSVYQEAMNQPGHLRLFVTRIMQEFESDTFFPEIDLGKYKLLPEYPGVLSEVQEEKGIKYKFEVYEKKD

Thymidylate synthase [2] = target: T1, Thymidylate synthase; test: In vitro inhibition of L1210 thymidylate synthase with CB3717 as control; method in brief: as §1

T1 sequence (P07607 whole entry): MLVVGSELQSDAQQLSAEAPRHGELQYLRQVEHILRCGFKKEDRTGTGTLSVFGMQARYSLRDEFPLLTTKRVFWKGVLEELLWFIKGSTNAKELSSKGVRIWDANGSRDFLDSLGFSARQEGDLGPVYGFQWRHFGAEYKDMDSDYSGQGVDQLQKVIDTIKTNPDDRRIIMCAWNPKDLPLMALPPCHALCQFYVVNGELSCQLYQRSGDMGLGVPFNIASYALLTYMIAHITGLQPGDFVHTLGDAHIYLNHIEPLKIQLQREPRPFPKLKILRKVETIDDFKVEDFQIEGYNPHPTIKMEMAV

Structure (SMILES)	IC50 (L1210) [µM]	IC50 (Thymidylate synthase [1]) [µM]	IC50 (Dihydrofolate reductase) [µM]	IC50 (Thymidylate synthase [2]) [µM]
C#CCN(Cc1ccc2nc(N)nc(O)c2c1)c1ccc(C(=O)NC(CCC(=O)O)C(=O)O)cc1Cl (configuration not stated)	72	5	3	0.0144
C#CCN(Cc1ccc2nc(N)nc(O)c2c1)c1ccc(C(=O)NC(CCC(=O)O)C(=O)O)c(C)c1 (configuration not stated)	24	0.4	25	0.019
C#CCN(Cc1ccc2nc(N)nc(O)c2c1)c1c(Cl)cc(C(=O)NC(CCC(=O)O)C(=O)O)cc1Cl (configuration not stated)	37	> 5	3	0.0144

Stronger by IC50 (L1210), values ahead:

IC50 (L1210) [µM]	IC50 (Thymidylate synthase [1]) [µM]	IC50 (Dihydrofolate reductase) [µM]	IC50 (Thymidylate synthase [2]) [µM]	Structure (SMILES)
12	0.03	11	0.014	C#CCN(Cc1ccc2nc(N)nc(O)c2c1)c1ccc(C(=O)NC(CCC(=O)O)C(=O)O)c(Cl)c1 (configuration not stated)
7	–	–	–	C#CCN(Cc1ccc2[nH]c(N)nc(=O)c2c1)c1ccc(C(=O)NC(CCC(=O)O)C(=O)O)cc1 (configuration not stated)
